Each structure is given as a SMILES string.

Two compounds from PMC6791425 (Oncoimmunology, 2019) can be followed below.

Data set [1] deals with PSMA expressed on LNCaP cells (Homo sapiens, UniProt Q04609). The data set is described as follows: competitive cell-binding assay with PSMA-positive LNCaP cells.
Data set [2] can be described thus: biodistribution analysis in LNCaP tumor-bearing mice. Type of data set: in vivo, NMRI nu/nu mice. The note with it: high molar activity, approximately 10 MBq. The procedure, abridged: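 Mice bearing LNCaP tumours (100–500 mm3) were injected with approximately 10 MBq of the 68Ga-labelled test compound, giving groups at high molar activity (low peptide amount) and low molar activity (high peptide amount). Organ distribution was determined in three mice per condition. Labelling was done at pH 4.2, 98°C, for 10 min in HEPES.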

Chain of PSMA expressed on LNCaP cells (Q04609 whole entry): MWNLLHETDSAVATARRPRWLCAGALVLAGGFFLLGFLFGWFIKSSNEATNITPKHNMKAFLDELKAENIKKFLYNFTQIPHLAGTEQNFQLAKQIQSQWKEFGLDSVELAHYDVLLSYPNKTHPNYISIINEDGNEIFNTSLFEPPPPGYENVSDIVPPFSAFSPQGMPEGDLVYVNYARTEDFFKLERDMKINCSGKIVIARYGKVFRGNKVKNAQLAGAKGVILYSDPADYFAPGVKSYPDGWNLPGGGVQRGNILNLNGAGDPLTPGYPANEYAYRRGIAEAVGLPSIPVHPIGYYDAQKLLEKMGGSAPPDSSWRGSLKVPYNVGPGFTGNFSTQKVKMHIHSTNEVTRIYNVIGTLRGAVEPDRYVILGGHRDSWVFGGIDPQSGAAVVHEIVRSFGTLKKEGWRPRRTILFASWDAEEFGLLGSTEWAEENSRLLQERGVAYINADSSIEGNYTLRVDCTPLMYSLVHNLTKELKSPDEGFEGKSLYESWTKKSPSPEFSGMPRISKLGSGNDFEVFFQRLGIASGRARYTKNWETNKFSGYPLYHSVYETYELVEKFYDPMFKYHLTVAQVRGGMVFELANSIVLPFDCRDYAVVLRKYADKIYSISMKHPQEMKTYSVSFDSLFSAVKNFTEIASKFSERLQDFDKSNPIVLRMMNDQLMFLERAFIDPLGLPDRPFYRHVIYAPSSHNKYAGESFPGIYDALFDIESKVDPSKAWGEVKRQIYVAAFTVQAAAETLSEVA

Take `O=C(O)CCc1ccc(O)c(CN(CCN(CC(=O)O)Cc2cc(CCC(=O)NCCCCCC(=O)NCCCC[C@H](NC(=O)N[C@@H](CCC(=O)O)C(=O)O)C(=O)O)ccc2O)CC(=O)O)c1` [PSMA-11]: the concentration for half-maximal inhibition (IC50) (usually the midpoint of a concentration-inhibition curve) in data set [1] amounted to 14.8 ± 1.2 nM.

In the case of `O=C([O-])CN(CCN(CC(=O)[O-])Cc1cc(CCC(=O)NCCCCCC(=O)NCCCC[C@H](NC(=O)N[C@@H](CCC(=O)O)C(=O)O)C(=O)O)ccc1[O-])Cc1cc(CCC(=O)O)ccc1[O-].[68Ga+3].[OH3+]` [[^68Ga]Ga-PSMA-11], the Tumor in data set [2] (LNCaP tumor) was 2.99 SUV (g/g). In addition, in data set [2], the Adrenals is reported as 3.11 SUV (g/g), the BAT is reported as 0.10 SUV (g/g), the Blood is recorded as 0.06 SUV (g/g) and the Brain was 0.01 SUV (g/g). Besides, in data set [2], the Femur is on record as 0.04 SUV (g/g), the Heart is 0.09 SUV (g/g), the Kidneys is recorded as 50.79 SUV (g/g) and the Liver is recorded as 0.11 SUV (g/g). Besides, in data set [2], the Lung is on record as 0.45 SUV (g/g), the Muscle is reported as 0.04 SUV (g/g), the Pancreas is listed as 0.29 SUV (g/g) and the Ratio tumor/muscle is 70.87. Further, in data set [2], the Skin is given as 0.09 SUV (g/g), the Spleen is 1.53 SUV (g/g), the Subm. gl. is 0.29 SUV (g/g) and the Testes is recorded as 0.22 SUV (g/g). Further, the WAT in data set [2] is 0.33 SUV (g/g).
